Compound activity: PubChem BioAssay, several laboratories
A selection: hits, their analogues and other compounds. The true share with any hit is near 2.5%.
TRPC4 potent = allosteric potentiators of mouse TRPC4 channel; Q9QUQ5; HEK293 TRPC4beta/mu-opioid, DAMGO EC20, Fluo-4 Ca2+ flux; stronger effect = higher value; B-score at 10 µM; 310,000 tested, 0.42% active; AID 2227;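 active means B-score of calcium response area above 5 SD of library B-scores, with initial fluorescence ratio within 5 SD of library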
TRPC6 act = mouse TRPC6 channel activation; Q61143; HEK293-TRPC6 membrane potential dye fluorescence; stronger effect = higher value; B-score at 10 µM; AID 2550; 310,000 tested, 0.13% active;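 active means B-score of the integrated fluorescence ratio above library mean plus 3 SD, and starting fluorescence ratio within library mean plus 5 SD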;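 further: higher score means more depolarization so channel activation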
DSG3 Ab inh = inhibitors of pemphigus antibody binding to human desmoglein-3; 310,000 tested, 0.48% active; binding (percent of control), % at 10 µM; DSG3-coupled beads, scFv-anti-DSG3-GFP binding, flow cytometry; stronger effect = lower value; AID 588358; P32926;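 active means binding more than 3 SD below its plate's average and above zero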;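 further: hits lower antibody fragment binding to DSG3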
Target sequence (P32926 whole entry, looked up, the tested form may be a part): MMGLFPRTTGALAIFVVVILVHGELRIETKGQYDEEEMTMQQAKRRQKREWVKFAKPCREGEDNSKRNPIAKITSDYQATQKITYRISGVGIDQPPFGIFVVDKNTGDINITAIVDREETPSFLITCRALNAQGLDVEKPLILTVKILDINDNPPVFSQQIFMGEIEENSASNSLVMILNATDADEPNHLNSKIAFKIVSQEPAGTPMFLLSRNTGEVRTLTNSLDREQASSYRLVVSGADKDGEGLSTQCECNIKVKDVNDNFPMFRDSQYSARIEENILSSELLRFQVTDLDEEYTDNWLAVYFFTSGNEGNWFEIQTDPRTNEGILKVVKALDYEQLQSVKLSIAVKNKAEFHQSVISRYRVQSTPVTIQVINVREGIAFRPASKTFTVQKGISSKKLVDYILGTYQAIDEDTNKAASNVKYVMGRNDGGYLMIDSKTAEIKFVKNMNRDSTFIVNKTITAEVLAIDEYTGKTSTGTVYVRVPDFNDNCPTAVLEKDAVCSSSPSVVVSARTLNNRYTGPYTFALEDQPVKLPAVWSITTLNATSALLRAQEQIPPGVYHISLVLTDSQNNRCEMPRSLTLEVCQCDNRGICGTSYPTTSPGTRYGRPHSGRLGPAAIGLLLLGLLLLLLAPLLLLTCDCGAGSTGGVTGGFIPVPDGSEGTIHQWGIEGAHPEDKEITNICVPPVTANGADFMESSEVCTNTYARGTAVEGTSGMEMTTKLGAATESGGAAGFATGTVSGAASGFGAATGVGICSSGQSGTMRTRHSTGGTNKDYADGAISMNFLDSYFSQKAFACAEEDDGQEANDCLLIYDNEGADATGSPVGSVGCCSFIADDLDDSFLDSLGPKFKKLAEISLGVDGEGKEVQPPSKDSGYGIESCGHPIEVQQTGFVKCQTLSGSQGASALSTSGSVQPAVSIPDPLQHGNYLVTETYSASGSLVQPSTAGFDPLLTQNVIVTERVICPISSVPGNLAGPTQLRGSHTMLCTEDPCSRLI
TRPC4 inh = inhibitors of mouse TRPC4 channel | Q9QUQ5 | HEK293 TRPC4beta/mu-opioid, DAMGO-evoked Fluo4 calcium flux; stronger effect = lower value | B-score at 10 µM | 300,000 tested, 0.39% active | AID 2247;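 active means B-score over 3 SD under the library average, no early fluorescence shift, positive overall ratio signal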
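Material: HEK293 cells with stable TRPC4beta plus mu-opioid receptor expression; probe or stimulus: DAMGO in two steps, submaximal then maximal; technique: Fluo4 calcium fluorescence by kinetic imaging, 5 s 1 Hz baseline; measure: integrated fluorescence ratio relative to baseline, converted to per-well B score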
TRPC6 inh = blocks the mouse TRPC6 cation channel | HEK293-TRPC6, membrane potential dye, ACh-evoked depolarization; stronger effect = lower value | AID 2553 | B-score at 10 µM | 310,000 tested, 1.1% active | Q61143;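 active means B-score under library mean minus 3 SD, initial fluorescence not abnormally high, positive integrated signal ratio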;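 further: B-score derived from integrated fluorescence ratio over the kinetic read; more negative B-score means stronger inhibition of depolarization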
TRPC4 agonist = opens the mouse TRPC4 cation channel | Q9QUQ5 | HEK293 TRPC4beta/mu-opioid, Fluo4 calcium fluorescence; stronger effect = higher value | B-score at 10 µM | 310,000 tested, 0.49% active | AID 2237;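 active means B-score above 5 SD of library B-scores, and initial fluorescence ratio not above library mean plus 5 SD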;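 further: positive B-score marks a calcium rise read as TRPC4 activation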
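system = HEK293 cells stably co-expressing mouse TRPC4beta and mu-opioid receptor | schedule = Fluo4 dye loading 45 min at room temperature, 110 s recording | measure = B-scored integrated calcium fluorescence ratio | signal = Fluo4 calcium-sensitive dye fluorescence, kinetic, 1 Hz baseline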
Large screens that a line does not name were inactive.

N#Cc1ccc(-c2ccc(F)cc2)nc1Oc1ccc(F)cc1	DSG3 Ab inh 82
CCCNC(=O)OCCC12CC3CC(CC(C3)C1)C2	TRPC4 potent 10
CCC(CC)c1nnc(NC(=O)c2ccc3ccccc3n2)s1	DSG3 Ab inh 13
O=C1CC(N2CCN(c3ccc(F)cc3)CC2)C(=O)N1c1ccc(F)cc1 (configuration not stated)	none
CC(C)(C)c1nn(-c2ccccc2)c2[nH]c(=O)c(CNc3ccc4c(c3)OCCO4)cc12	none
CS(=O)(=O)Nc1ccc(C(=O)NCc2ccccn2)cc1	none
COc1ccc(NC(=O)COC(=O)CCc2nc3ccccc3c(=O)[nH]2)c(OC)c1	none (no result: TRPC4 potent, TRPC6 act, TRPC4 inh, TRPC6 inh, TRPC4 agonist)
CC(C)c1ccccc1OCCCCCNCCO	TRPC4 potent 13
CN(C)C(CNC(=O)c1ccc(S(=O)(=O)Nc2ccccc2F)cc1)c1ccccc1 (configuration not stated)	none
C=CCN(Cc1cn(C)nc1-c1cccc(Cl)c1)C1CCS(=O)(=O)C1 (configuration not stated)	none
Cc1ccnc(NC(=O)COC(=O)C23CC4CC(CC(C4)C2)C3)n1	TRPC4 potent 35
CN1CCCC(OC(=O)c2ccccc2Br)C1 (configuration not stated)	TRPC4 potent 10
CCOC(=O)c1c(C)[nH]c(C)c1C(=O)COC(=O)c1nc2nccc(C)n2n1	none
CCCN1CCC(NC(=O)CCc2nnc(Cc3cc(OC)ccc3OC)o2)CC1	TRPC4 potent 10, TRPC4 agonist 55 (no result: DSG3 Ab inh)
CC1CCCN(CCCNC(=O)C2CCCN(c3ncnc4c3nc3n4CCCCC3)C2)C1 (configuration not stated)	none
CCOC(=O)Nc1sc(NS(=O)(=O)c2ccc(C)cc2)nc1C	DSG3 Ab inh 73
CCCCc1nc(SCC(=O)N2CCOCC2)c2c(=O)n(C)c(=O)n(C)c2n1	none
c1cncc(-c2nc3ccccc3o2)c1	none
O=c1c2ccccc2sn1-c1ccc(F)cc1	DSG3 Ab inh 42 (no result: TRPC4 potent, TRPC6 act, TRPC4 inh, TRPC6 inh, TRPC4 agonist)
Cc1cc(Cl)c2oc(C(=O)N(C)Cc3nccn3C)c(C)c2c1	TRPC4 inh -7
CCCn1c2ccc(F)cc2c2nnc(SCCN3CCCCC3)nc21	none
CCOc1ccc(-c2nc[nH]c2[N+](=O)[O-])cc1	none
CCc1nc(NC(=O)c2sc(C)nc2C)sc1C(=O)OC	none
CCC(=O)c1cn(CC(=O)Nc2cccc(C)c2C)c2ccccc12	none
CC(C)(C)OC(=O)N1CCCN(C(=O)Nc2ccccc2)CC1	DSG3 Ab inh 87
Clc1ccc(-c2ccc(C=Nc3ccc(N4CCOCC4)cc3)o2)cc1	none
Cc1ccc(S(=O)ONc2cccc(NOS(=O)c3ccc(C)cc3)c2)cc1 (configuration not stated)	none (no result: TRPC4 potent, TRPC6 act, TRPC4 inh, TRPC6 inh, TRPC4 agonist)
CN1CCCC(OC(=O)c2cccc(Br)c2)C1 (configuration not stated)	TRPC4 agonist 58
Cc1csc(NC(=O)C(NS(=O)(=O)c2ccc(Br)s2)c2ccccc2)n1 (configuration not stated)	DSG3 Ab inh 86
Cc1ccn2c(=O)c(NC(=O)c3ccc(Br)o3)c(C)nc2c1	none
CCOC(=O)c1cc2c(=O)n3ccccc3nc2n(CCCOC)c1=NC(=O)c1cccnc1	none (no result: DSG3 Ab inh)
COC(=O)C1=C(C)N(Cc2ccccc2)C(=NCCc2ccccn2)N[C@H]1c1cccc(F)c1	TRPC4 agonist 88
CNC(=S)N(CCc1c(C)[nH]c2ccc(F)cc12)Cc1cccnc1	none
Cc1cc(C)c2nc(Cl)c(C3NC(=O)c4ccccc4N3)cc2c1 (configuration not stated)	none
O=c1oc(-c2cccnc2)nc2ccccc12	DSG3 Ab inh 77
COc1cccc(C2=NCCc3cc4c(cc32)OCO4)c1OC	none
COc1ccc(OCC(=O)N2c3ccc(C)cc3C3CN(C)CCC32)cc1 (configuration not stated)	none
CCCNC(=O)NCCC12CC3CC(CC(C3)C1)C2	none
CC(=O)c1cccc(S(=O)(=O)NCC(C)(C)N2CCOCC2)c1	none
Cc1cccc(OCCCOc2cccc3cccnc23)c1C	TRPC4 potent 11
S=C(NCc1ccc(Cl)cc1)N1CCN(c2ccccn2)CC1	none
CC1CC(C)CN(CCCNS(=O)(=O)c2ccc3c(c2)CCN3C(=O)C2CC2)C1 (configuration not stated)	TRPC4 agonist 66 (no result: DSG3 Ab inh)
O=S(=O)(NCC1(N2CCOCC2)CCCCC1)c1ccc(Cl)cc1C(F)(F)F	TRPC4 agonist 47
CC(C)Cn1c(O)c(N=NC(=O)c2cccc(S(=O)(=O)N3CCCCC3)c2)c2ccccc21	TRPC4 potent 17
Cc1cccc(-n2ccnc2CN2CCC(CO)(Cc3ccccc3)CC2)c1	TRPC4 inh -7
Cc1noc(C)c1S(=O)(=O)Nc1ccccc1N1CCOCC1	none
CCC/C(O)=C1\C(=O)CCCC1=NCCc1c(C)[nH]c2ccc(OC)cc12	none
COc1ccccc1/C=C/CN1CCCC(CCC(=O)NCc2ccccc2F)C1 (configuration not stated)	TRPC4 inh -6, TRPC4 agonist 113 (no result: DSG3 Ab inh)
CCOc1cc(/C=C2\C(=O)ON=C2c2ccccc2)cc(Br)c1O	TRPC6 act 17.3
Cc1ccc(CN2CCN(/N=C/C(Br)=C\c3ccccc3)CC2)cc1	DSG3 Ab inh 83
COc1ccc(N2CCN(C(=O)CCCn3c(=O)[nH]c4cc(Cl)ccc4c3=O)CC2)cc1	TRPC4 inh -6
N#Cc1c(N)sc(=S)c2c1CCCCC2	none
CCCCNc1nc(-c2ccccc2)c(C(=O)OCC)cc1C#N	TRPC4 inh -6
Cc1nn(-c2nc3ccccc3n2Cc2ccccc2)c2c1C(=O)CC(C)(C)C2	TRPC4 inh -6 (no result: DSG3 Ab inh)
COCCCNCCOc1ccccc1-c1ccccc1	none
CCCC1(c2ccccc2)NC(=O)N(CC(=O)c2[nH]c(C)c(C(=O)OCC)c2C)C1=O (configuration not stated)	TRPC4 potent 15
CC(=O)c1ccc(OCCCC(=O)NCC(c2ccco2)N(C)C)cc1 (configuration not stated)	none (no result: DSG3 Ab inh)
CCOc1cc(CN2CCN(c3ccc(C(C)=O)cc3)CC2)ccc1OC	TRPC4 potent 11
OCCN1CCN(C2CCC(c3ccc(F)cc3)c3ccc(F)cc32)CC1 (configuration not stated)	TRPC4 potent 13
O=C(Cc1ccccc1F)Nc1ccccc1-c1ccccc1	none (no result: DSG3 Ab inh)
